Data published in ChEMBL document CHEMBL1150787, “The L80I substitution in the reverse transcriptase domain of the hepatitis B virus polymerase is associated with lamivudine resistance and enhanced viral replication in vitro” (Antimicrob Agents Chemother, 2007).
pEC50: −log10 of the molar value. The source made the active and inactive calls. No cut-off for these calls is given here.

How the values were obtained:
HBV genotype D [1] = experiment: Antiviral activity against HBV genotype D in human Huh7 cells assessed as inhibition of viral replication after 5 days; type: functional, organism-based; conditions: Hepatitis B virus, Huh-7, 120 h
Method in brief: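 Huh7 cells (DMEM, 10% FBS, 37°C, 5% CO2) at 60–80% confluence were transiently transfected with a wild-type HBeAg-negative HBV clone or mutants. They were exposed continuously to LMV (0–10 μM) or ADV (0–10 μM). Day-5 intracellular core-associated HBV DNA was measured by Southern blot, autoradiography and densitometry, normalized to untreated controls. Three assays were pooled; EC50 came from a three-parameter logistic fit.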

HBV genotype D [2] = experiment: Antiviral activity against HBV genotype D with reverse transcriptase L80I mutation in human Huh7 cells assessed as inhibition of viral replication after 5 days; type: functional, organism-based; conditions: Hepatitis B virus, Huh-7, 120 h
Method in brief: (§1)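 Huh7 cells grown in DMEM with 10% FBS at 37°C and 5% CO₂, then transiently transfected with each HBV construct. Cultures were exposed continuously to LMV at 0, 0.001, 0.01, 0.1, 1 or 10 μM for 5 days. Intracellular core-associated HBV DNA was quantified by Southern blot, autoradiography and densitometry, normalised to untreated controls. EC50 was taken from a three-parameter logistic fit of three pooled assays.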

HBV genotype D [3] = experiment: Antiviral activity against HBV genotype D with reverse transcriptase M204I mutation in human Huh7 cells assessed as inhibition of viral replication after 5 days; type: functional, organism-based; conditions: hepatitis B virus genotype D; Huh-7; method in brief: as §1
HBV genotype D [4] = experiment: Antiviral activity against HBV genotype D with reverse transcriptase L80I/M204I mutation in human Huh7 cells assessed as inhibition of viral replication after 5 days; type: functional, organism-based; conditions: hepatitis B virus genotype D; Huh-7; method in brief: as §1
HBV genotype D [5] = experiment: Antiviral activity against HBV genotype D with reverse transcriptase L180M/M204I mutation in human Huh7 cells assessed as inhibition of viral replication after 5 days; type: functional, organism-based; conditions: hepatitis B virus genotype D; Huh-7; method in brief: as §1
HBV genotype D [6] = experiment: Antiviral activity against HBV genotype D with reverse transcriptase L80I/L180M/M204I mutation in human Huh7 cells assessed as inhibition of viral replication after 5 days; type: functional, organism-based; conditions: hepatitis B virus genotype D; Huh-7; method in brief: as §1
HBV genotype D [7] = experiment: Antiviral activity against HBeAg-deficient HBV genotype D with precore G1896A mutation in human Huh7 cells assessed as inhibition of viral replication after 5 days; type: functional, organism-based; conditions: Hepatitis B virus, Huh-7, 120 h; method in brief: as §1
HBV genotype D [8] = experiment: Antiviral activity against HBeAg-deficient HBV genotype D with precore G1896A mutation and reverse transcriptase L80I mutation in human Huh7 cells assessed as inhibition of viral replication after 5 days; type: functional, organism-based; conditions: Hepatitis B virus, Huh-7, 120 h; method in brief: as §1
HBV genotype D [9] = experiment: Antiviral activity against HBeAg-deficient HBV genotype D with precore G1896A mutation and reverse transcriptase M204I mutation in human Huh7 cells assessed as inhibition of viral replication after 5 days; type: functional, organism-based; conditions: hepatitis B virus genotype D; Huh-7; method in brief: as §1
HBV genotype D [10] = experiment: Antiviral activity against HBeAg-deficient HBV genotype D with precore G1896A mutation and reverse transcriptase L80I/M204I mutation in human Huh7 cells assessed as inhibition of viral replication after 5 days; type: functional, organism-based; conditions: hepatitis B virus genotype D; Huh-7; method in brief: as §1
HBV genotype D [11] = experiment: Antiviral activity against HBeAg-deficient HBV genotype D with precore G1896A mutation and reverse transcriptase L180M/M204I mutation in human Huh7 cells assessed as inhibition of viral replication after 5 days; type: functional, organism-based; conditions: hepatitis B virus genotype D; Huh-7; method in brief: as §1
HBV genotype D [12] = experiment: Antiviral activity against HBeAg-deficient HBV genotype D with precore G1896A mutation and reverse transcriptase L80I/L180M/M204I mutation in human Huh7 cells assessed as inhibition of viral replication after 5 days; type: functional, organism-based; conditions: hepatitis B virus genotype D; Huh-7; method in brief: as §1
HBV genotype D [13] = experiment: Antiviral activity against HBV genotype D in human Huh7 cells assessed as viral replication yield at 1 uM after 5 days relative to control; type: functional, hepatitis B virus genotype D, Huh-7
Method in brief: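 Transiently transfected Huh7 cells were cultured for 5 days with or without 1 μM LMV. Intracellular core-associated HBV DNA was measured by Southern blot, corrected for transfection efficiency using supernatant HBsAg (IMX enzyme immunoassay), and expressed relative to the mean of the uninhibited controls (set to 1.0). Data come from at least three experiments.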

HBV genotype D [14] = experiment: Antiviral activity against HBV genotype D with reverse transcriptase L80I mutation in human Huh7 cells assessed as viral replication yield at 1 uM after 5 days relative to control; type: functional, hepatitis B virus genotype D, Huh-7
Method in brief: (§2)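 Huh7 transfectants were cultured for 5 days with or without 1 μM LMV. Intracellular core-associated HBV DNA was measured by Southern blot and densitometry. Yields were corrected for transfection efficiency by HBsAg in supernatant (IMX immunoassay) and expressed relative to the mean of uninhibited controls (1.0). Each value comes from at least three experiments.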

HBV genotype D [15] = experiment: Antiviral activity against HBV genotype D with reverse transcriptase M204I mutation in human Huh7 cells assessed as viral replication yield at 1 uM after 5 days relative to control; type: functional, hepatitis B virus genotype D, Huh-7; method in brief: as §2
HBV genotype D [16] = experiment: Antiviral activity against HBV genotype D with reverse transcriptase L80I/M204I mutation in human Huh7 cells assessed as viral replication yield at 1 uM after 5 days relative to control; type: functional, hepatitis B virus genotype D, Huh-7; method in brief: as §2
HBV genotype D [17] = experiment: Antiviral activity against HBV genotype D with reverse transcriptase L180M/M204I mutation in human Huh7 cells assessed as viral replication yield at 1 uM after 5 days relative to control; type: functional, hepatitis B virus genotype D, Huh-7; method in brief: as §2
HBV genotype D [18] = experiment: Antiviral activity against HBV genotype D with reverse transcriptase L80I/L180M/M204I mutation in human Huh7 cells assessed as viral replication yield at 1 uM after 5 days relative to control; type: functional, hepatitis B virus genotype D, Huh-7; method in brief: as §2
HBV genotype D [19] = experiment: Antiviral activity against HBeAg-deficient HBV genotype D with precore G1896A mutation in human Huh7 cells assessed as viral replication yield at 1 uM after 5 days relative to control; type: functional, hepatitis B virus genotype D, Huh-7; method in brief: as §2
HBV genotype D [20] = experiment: Antiviral activity against HBeAg-deficient HBV genotype D with precore G1896A mutation and reverse transcriptase L80I mutation in human Huh7 cells assessed as viral replication yield at 1 uM after 5 days relative to control; type: functional, hepatitis B virus genotype D, Huh-7; method in brief: as §2
HBV genotype D [21] = experiment: Antiviral activity against HBeAg-deficient HBV genotype D with precore G1896A mutation and reverse transcriptase M204I mutation in human Huh7 cells assessed as viral replication yield at 1 uM after 5 days relative to control; type: functional, hepatitis B virus genotype D, Huh-7; method in brief: as §2
HBV genotype D [22] = experiment: Antiviral activity against HBeAg-deficient HBV genotype D with precore G1896A mutation and reverse transcriptase L80I/M204I mutation in human Huh7 cells assessed as viral replication yield at 1 uM after 5 days relative to control; type: functional, hepatitis B virus genotype D, Huh-7; method in brief: as §2
HBV genotype D [23] = experiment: Antiviral activity against HBeAg-deficient HBV genotype D with precore G1896A mutation and reverse transcriptase L180M/M204I mutation in human Huh7 cells assessed as viral replication yield at 1 uM after 5 days relative to control; type: functional, hepatitis B virus genotype D, Huh-7; method in brief: as §2
HBV genotype D [24] = experiment: Antiviral activity against HBeAg-deficient HBV genotype D with precore G1896A mutation and reverse transcriptase L80I/L180M/M204I mutation in human Huh7 cells assessed as viral replication yield at 1 uM after 5 days relative to control; type: functional, hepatitis B virus genotype D, Huh-7; method in brief: as §2
HBV genotype D [25] = experiment: Effect on replication efficiency of HBV genotype D with reverse transcriptase L80I mutation in human Huh7 cells assessed as decrease in viral replication yield at 1 uM after 5 days relative to control; type: functional, hepatitis B virus genotype D, Huh-7; parameters: scale not given: the % may be the effect or the level left; method in brief: as §2
HBV genotype D [26] = experiment: Effect on replication efficiency of HBV genotype D with reverse transcriptase L80I/M204I mutation in human Huh7 cells assessed as increase in viral replication yield at 1 uM after 5 days relative to control; type: functional, hepatitis B virus genotype D, Huh-7; method in brief: as §2
HBV genotype D [27] = experiment: Effect on replication efficiency of HBV genotype D with reverse transcriptase L80I/L180M/M204I mutation in human Huh7 cells assessed as decrease in viral replication yield at 1 uM after 5 days relative to control; type: functional, hepatitis B virus genotype D, Huh-7; parameters: scale not given: the % may be the effect or the level left; method in brief: as §2
HBV genotype D [28] = experiment: Effect on replication efficiency of HBeAg-deficient HBV genotype D with precore G1896A mutation and reverse transcriptase L80I/M204I mutation in human Huh7 cells assessed as decrease in viral replication yield at 1 uM after 5 days relative to control; type: functional, hepatitis B virus genotype D, Huh-7; parameters: scale not given: the % may be the effect or the level left; method in brief: as §2
HBV genotype D [29] = experiment: Effect on replication efficiency of HBeAg-deficient HBV genotype D with precore G1896A mutation and reverse transcriptase L80I/L180M/M204I mutation in human Huh7 cells assessed as increase in viral replication yield at 1 uM after 5 days relative to control; type: functional, hepatitis B virus genotype D, Huh-7; method in brief: as §2
HBV genotype D [30] = experiment: Effect on replication efficiency of HBeAg-deficient HBV genotype D with precore G1896A mutation and reverse transcriptase L80I mutation in human Huh7 cells assessed as decrease viral replication yield at 1 uM after 5 days relative to control; type: functional, hepatitis B virus genotype D, Huh-7; parameters: scale not given: the % may be the effect or the level left; method in brief: as §2

Question: What does the source list for Nc1ccn([C@@H]2CS[C@H](CO)O2)c(=O)n1 [LAMIVUDINE]?
Answer: pEC50 (HBV genotype D [1]): 6.39; pEC50 (HBV genotype D [2]): 7.52; Activity (HBV genotype D [3]): inactive; Activity (HBV genotype D [4]): inactive; Activity (HBV genotype D [5]): inactive; Activity (HBV genotype D [6]): inactive; pEC50 (HBV genotype D [7]): 6.34; pEC50 (HBV genotype D [8]): 7.52; Activity (HBV genotype D [9]): inactive; Activity (HBV genotype D [10]): inactive; Activity (HBV genotype D [11]): inactive; Activity (HBV genotype D [12]): inactive; fold change (FC) (HBV genotype D [13]): 0.33; fold change (FC) (HBV genotype D [14]): 0.06; fold change (FC) (HBV genotype D [15]): 0.38; fold change (FC) (HBV genotype D [16]): 3.76; fold change (FC) (HBV genotype D [17]): 0.65; fold change (FC) (HBV genotype D [18]): 0.34; fold change (FC) (HBV genotype D [19]): 0.35; fold change (FC) (HBV genotype D [20]): 0.04; fold change (FC) (HBV genotype D [21]): 1.4; fold change (FC) (HBV genotype D [22]): 0.27; fold change (FC) (HBV genotype D [23]): 0.54; fold change (FC) (HBV genotype D [24]): 3.27; Activity (HBV genotype D [25]): 82%; Activity (HBV genotype D [26]): 902%; Activity (HBV genotype D [27]): 48%; Activity (HBV genotype D [28]): 80%; Activity (HBV genotype D [29]): 506%; Activity (HBV genotype D [30]): 88%
